Consider 37 sequences from the array DNA melting data of Ke et al. (doi:10.1101/2024.01.08.574731).

Series [1] can be described thus: melting temperature; fluorescence melt of hairpins on a sequencing array, two-state fit, raised by 9.35 °C to match UV melts. Particulars: sodium 0.088 M. The method in brief: (§1)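 Hairpins were imaged by Cy3 fluorescence on a sequenced MiSeq flow cell with annealed Cy3 and quencher oligos, in 50 mM Na-HEPES pH 8.0, 25 mM NaCl, in 2.5 °C steps up to 60 °C. Bootstrapped two-state fits of normalised signals gave melting temperature and folding enthalpy. Four replicates were combined by inverse variance, and fitted temperatures were raised by 9.35 °C to match UV melts.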

Series [2] can be described thus: folding enthalpy; higher = less favourable; fluorescence melt of hairpins on a sequencing array, two-state fit. Conditions: sodium 0.088 M. The essentials: as §1

As to GCTGTAGCGAAAGCTAGC (((..(((....)))))), in series [1], the Tm turned out to be 46.4 °C. The folding enthalpy in series [2] was -14 kcal/mol.

As to GATCCAATCTGGATC ((((((...)))))), the Tm in series [1] stood at 51.8 °C. In addition, in series [2], the folding enthalpy was -33.1 kcal/mol.

Take GCGGATTTCCGC ((((....)))): the Tm in series [1] turned out to be 64.6 °C. In series [2], the folding enthalpy is -22.4 kcal/mol.

For the sequence GTACACGAAAGTGAGTAC ((((((....)))..))), the Tm in series [1] came to 36.5 °C. In addition, the folding enthalpy in series [2] is -15.6 kcal/mol.

In the case of GTATCAGGAAACTGATAC (((((((....))))))), in series [1], the Tm stood at 54.6 °C. Further, the folding enthalpy in series [2] is -39.3 kcal/mol.

For GTAAGCCCGAAAGGGTAC (((..(((....)))))), the Tm in series [1] was found to be 28.1 °C. The folding enthalpy in series [2] is -10.6 kcal/mol.

Regarding GATCGGGGAAACCTGGTC ((.(.((....)).).)), in series [1], the Tm was found to be 36.3 °C. Further, the folding enthalpy in series [2] was -22.6 kcal/mol.

Regarding GCTCGCGGAAACGCGAAC (.(((((....))))).), the Tm in series [1] is 48.9 °C. The folding enthalpy in series [2] is -11.3 kcal/mol.

Take GATCTGATTGCAGATC ((((((....)))))): in series [1], the Tm is 48.2 °C. In series [2], the folding enthalpy was -29.1 kcal/mol.

CCGTTGAAAAACGG (((((....))))): the Tm in series [1] came out at 54.3 °C. Also, the folding enthalpy in series [2] was -19.9 kcal/mol.

As for GTGGTTACGAAAGTACAC (((..(((....)))))), in series [1], the Tm is 35.5 °C. The folding enthalpy in series [2] is -20.7 kcal/mol.

For the sequence GATCTTGCAGAAGATC ((((((....)))))), the Tm in series [1] was 46.8 °C. For the same sequence, the folding enthalpy in series [2] was -34.8 kcal/mol.

With GACATAGAAATATGTC ((((((....)))))), the Tm in series [1] came to 45.5 °C. In addition, the folding enthalpy in series [2] was -30 kcal/mol.

Regarding GTTCAAGGAAACTTAAAC (((.(((....))).))), the Tm in series [1] is 29 °C. In series [2], the folding enthalpy was -10.5 kcal/mol.

As to CGTGTTCGGAAACGAACG (((..(((....)))))), in series [1], the Tm was 42.1 °C. Also, the folding enthalpy in series [2] was -8.25 kcal/mol.

On to GCAGGCGAAAGCCAATGC ((((((....)))..))), for which the Tm in series [1] turned out to be 49.1 °C. In addition, the folding enthalpy in series [2] was -15.5 kcal/mol.

On to CGGATGAAAATCCG (((((....))))), for which, in series [1], the Tm was 56 °C. In addition, the folding enthalpy in series [2] was -25.5 kcal/mol.

Regarding GGGCCCGGAAACGGACCC (((.(((....))).))), the Tm in series [1] was 58.8 °C. Besides, the folding enthalpy in series [2] was -39.3 kcal/mol.

As for GCCAAAGCGAAAGCTGGC (((..(((....)))))), the Tm in series [1] came out at 59.7 °C. Moreover, the folding enthalpy in series [2] is -26.1 kcal/mol.

Take GTTGTTCGAAAGAAAAAC (((.(((....))).))): in series [1], the Tm came out at 34.9 °C. In series [2], the folding enthalpy was -29.1 kcal/mol.

On to CTGACGAAAGTCAG (((((....))))), for which the Tm in series [1] was found to be 65 °C. Further, in series [2], the folding enthalpy was -29 kcal/mol.

Take GAAGTTGGAAACGATTTC (((.(.(....).).))): the Tm in series [1] was 36.7 °C. Also, the folding enthalpy in series [2] was -20.9 kcal/mol.

As to GGAGTGGGAAACCATTCC (((.(((....))).))), in series [1], the Tm was determined as 46 °C. For the same sequence, the folding enthalpy in series [2] is -31 kcal/mol.

Regarding GAAGCGCGAAAGCGTTC (((.(((....)))))), the Tm in series [1] came out at 41.2 °C. Moreover, the folding enthalpy in series [2] is -10.6 kcal/mol.

For the sequence GATCTTTTACAAGATC ((((((....)))))), the Tm in series [1] came to 42.8 °C. Moreover, the folding enthalpy in series [2] is -31.9 kcal/mol.

Consider GATCTCAGCTGAGATC ((((((....)))))), for which the Tm in series [1] turned out to be 54.9 °C. In addition, in series [2], the folding enthalpy is -46.8 kcal/mol.

With GCGAACGGAAACGCTCGC ((((.((....)).)))), the Tm in series [1] was 55.7 °C. In series [2], the folding enthalpy is -41.5 kcal/mol.

For GATCACGGAGGTGATC ((((((....)))))), the Tm in series [1] came to 64.3 °C. Besides, the folding enthalpy in series [2] was -37.9 kcal/mol.

Take GACTTCGAAAGAAGTC ((((((....)))))): the Tm in series [1] was 62 °C. Also, in series [2], the folding enthalpy is -38.8 kcal/mol.

Regarding GTGTTCGGAAACGAATGC (..((((....))))..), the Tm in series [1] was 42.1 °C. Further, the folding enthalpy in series [2] was -24.9 kcal/mol.

As for GATCTTGAAGAAGATC ((((((....)))))), in series [1], the Tm stood at 44.3 °C. For the same sequence, the folding enthalpy in series [2] was -25.9 kcal/mol.

On to GACGTCGGAAACGATGTC (((.(((....))).))), for which the Tm in series [1] is 54.7 °C. The folding enthalpy in series [2] is -52.2 kcal/mol.

GATCAGGTTCCTGATC ((((((....)))))): the Tm in series [1] came out at 53.7 °C. Besides, the folding enthalpy in series [2] was -47.5 kcal/mol.

For the sequence GCGCCGCGAAAGCCGTGC ((.(.((....)).).)), the Tm in series [1] is 52.1 °C. Further, the folding enthalpy in series [2] was -20.5 kcal/mol.

For GTCCTCGGAAACGAAGAC (((.(((....))).))), the Tm in series [1] came to 38 °C. In addition, the folding enthalpy in series [2] was -26 kcal/mol.

For the sequence GTCTACCGAAAGGTTGAC (((.(((....))).))), in series [1], the Tm came out at 52.6 °C. Further, the folding enthalpy in series [2] is -40.5 kcal/mol.

Turning to GCCTAATCGAAAGATGGC (((..(((....)))))), in series [1], the Tm is 44.1 °C. Also, in series [2], the folding enthalpy was -27.4 kcal/mol.
